{
  "source": "ChEMBL document CHEMBL1138476",
  "about": "(J Med Chem, 2009)",
  "key": {"Canis familiaris [1]": {"system": "Canis familiaris", "test": "Effect on respiratory function in spontaneously breathing mongrel dog assessed as change in tidal volume at 5 mg/kg after intravenous infusion for 15 mins (RVb= 2.2+/-4.3 %)", "assay_type": "functional, Canis lupus familiaris"}, "Adenosine receptor A1": {"biological_target": "T1, Adenosine receptor A1 (Rattus norvegicus, UniProt P25099)", "T1 sequence (P25099 whole entry)": "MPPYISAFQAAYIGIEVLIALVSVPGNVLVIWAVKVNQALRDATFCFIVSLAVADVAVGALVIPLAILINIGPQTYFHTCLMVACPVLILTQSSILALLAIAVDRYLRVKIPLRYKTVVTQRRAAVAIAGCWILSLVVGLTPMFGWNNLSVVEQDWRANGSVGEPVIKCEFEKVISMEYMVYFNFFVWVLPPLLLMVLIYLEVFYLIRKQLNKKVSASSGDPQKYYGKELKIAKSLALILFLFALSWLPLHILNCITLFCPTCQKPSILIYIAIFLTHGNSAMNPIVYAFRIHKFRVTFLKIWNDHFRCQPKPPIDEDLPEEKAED", "test": "Binding affinity to rat adenosine A1 receptor expressed in CHO cells", "assay_type": "cell-based", "how_it_was_run": "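Cloned rat adenosine A1 receptor transfected into CHO cells, part of a contracted screen.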"}, "[2]": {"test": "Plasma concentration in dog at 3 mg/kg after […]", "assay_type": "ADME, organism-based, Canis lupus familiaris", "parameters": "dose 3 mg/kg, route intravenous", "conditions": "iv"}, "Canis familiaris [3]": {"system": "Canis familiaris", "test": "Effect on respiratory function in spontaneously breathing mongrel dog assessed as change in heart rate at 5 mg/kg after intravenous infusion for 6 mins (RVb= -0.4+/-0.7 %)", "assay_type": "functional, Canis lupus familiaris"}, "[4]": {"biological_target": "T2, Corticotropin-releasing factor receptor 1 (Rattus norvegicus, UniProt P35353)", "T2 sequence (P35353 whole entry)": "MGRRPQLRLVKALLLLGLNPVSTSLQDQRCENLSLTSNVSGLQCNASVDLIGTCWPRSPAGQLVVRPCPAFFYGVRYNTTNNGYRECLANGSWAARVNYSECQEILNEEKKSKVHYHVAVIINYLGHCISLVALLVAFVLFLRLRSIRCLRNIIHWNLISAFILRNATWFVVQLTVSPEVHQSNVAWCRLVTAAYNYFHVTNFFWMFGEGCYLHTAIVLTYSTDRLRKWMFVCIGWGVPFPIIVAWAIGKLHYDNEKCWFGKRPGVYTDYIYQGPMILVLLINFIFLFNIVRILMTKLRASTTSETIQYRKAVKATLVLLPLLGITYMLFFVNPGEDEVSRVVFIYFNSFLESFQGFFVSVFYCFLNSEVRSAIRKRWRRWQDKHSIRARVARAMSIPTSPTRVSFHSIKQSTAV", "test": "Displacement of [125I]Tyro-rat/human CRF from CRF1 receptor in rat cortical membrane by gamma counting", "assay_type": "cell membranes", "how_it_was_run": "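Binding to CRF receptors in rat cortical homogenate.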"}, "Canis familiaris [5]": {"system": "Canis familiaris", "test": "Effect on respiratory function in spontaneously breathing mongrel dog assessed as change in tidal volume at 5 mg/kg after intravenous infusion for 6 mins (RVb= 5.8+/-3.8 %)", "assay_type": "functional, Canis lupus familiaris"}, "[6]": {"test": "AUC (0 to infinity) in chimpanzee at 1 mg/kg, po", "assay_type": "ADME, organism-based, Pan troglodytes", "parameters": "time infinity, dose 1 mg/kg, route oral", "conditions": "plasma", "how_it_was_run": "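Chimpanzee PK. Oral: 1 mg/kg in two alert animals, given as a 1 mg/mL suspension in 50–50 (v/v) 0.5% methylcellulose/Tang orange juice with 1% Tween-80. IV: 0.5 mg/kg in one animal in 10% DMAC, 70% propylene glycol and deionized water, infused over 10 min (0.2 mL/kg). EDTA blood was taken predose and at 2–96 h; iv sampling added 6, 15 and 30 min.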"}, "[7]": {"test": "Solubility in 0.01 N HCl at pH 2.5", "assay_type": "physicochemical"}, "Canis familiaris [8]": {"system": "Canis familiaris", "test": "Effect on respiratory function in spontaneously breathing mongrel dog assessed as change in respiration rate at 5 mg/kg after intravenous infusion for 15 mins (RVb= -6.4+/-4.0 %)", "assay_type": "functional, Canis lupus familiaris"}, "Canis familiaris [9]": {"system": "Canis familiaris", "test": "Effect on respiratory function in spontaneously breathing mongrel dog assessed as change in minute volume at 5 mg/kg after intravenous infusion for 30 mins (RVb= 1.0+/-9.7 %)", "assay_type": "functional, Canis lupus familiaris"}, "Rattus norvegicus [10]": {"system": "Rattus norvegicus", "test": "Toxicity in rat assessed as total distance traveled at 1 mg/kg, po after 1 hr by spontaneous locomotor test", "assay_type": "organism-based", "parameters": "dose 1 mg/kg, route oral", "conditions": "in vivo", "how_it_was_run": "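Spontaneous locomotor activity in rats dosed po in 0.25% Methocel 1 h pretest; doses up to 100 mg/kg. Compared with the vehicle (zero dose) group, mean ± SEM, N = rats.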"}, "Canis familiaris [11]": {"system": "Canis familiaris", "test": "Effect on respiratory function in spontaneously breathing mongrel dog assessed as change in airway resistance at 5 mg/kg after intravenous infusion for 30 mins (RVb= 20.2+/-12.3 %)", "assay_type": "functional, Canis lupus familiaris"}, "Canis familiaris [12]": {"system": "Canis familiaris", "test": "Effect on respiratory function in spontaneously breathing mongrel dog assessed as change in mean arterial pressure at 5 mg/kg after intravenous infusion for 30 mins (RVb= 4.0+/-3.0 %)", "assay_type": "functional, Canis lupus familiaris, Artery"}, "Rattus norvegicus [13]": {"system": "Rattus norvegicus", "test": "Anxiolytic activity in rat assessed as decrease in latency to exit dark chamber at 3 mg/kg, po by defensive withdrawal test relative to untreated control", "assay_type": "functional", "parameters": "scale not given: the % may be the effect or the level left", "how_it_was_run": "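Rat defensive withdrawal: latency to leave the dark chamber and explore the open field, maximum 900 s. Dosed orally in 0.25% Methocel 60 min before testing; n = 8 per dose, mean ± SEM. Analysed by Kruskal–Wallis followed by Mann–Whitney U against vehicle.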"}, "Canis familiaris [14]": {"system": "Canis familiaris", "test": "Effect on respiratory function in spontaneously breathing mongrel dog assessed as change in peak expiratory flow at 5 mg/kg after intravenous infusion for 6 mins (RVb= 3.6+/-3.7 %)", "assay_type": "functional, Canis lupus familiaris"}, "Rattus norvegicus [15]": {"system": "Rattus norvegicus", "test": "Toxicity in rat assessed as total distance traveled at 30 mg/kg, po after 1 hr by spontaneous locomotor test", "assay_type": "functional", "how_it_was_run": "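Rat spontaneous locomotor activity test with oral dosing in 0.25% Methocel 1 h before testing, at doses up to 100 mg/kg. Values are mean ± SEM, with N rats per group, compared with the vehicle (zero-dose) group.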"}, "Rattus norvegicus [16]": {"system": "Rattus norvegicus", "test": "Toxicity in rat assessed as time spent on rotarod at 3 mg/kg, po after 1 hr by rotarod test", "assay_type": "organism-based", "parameters": "dose 3 mg/kg, route oral", "conditions": "in vivo", "how_it_was_run": "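Rats, n = 8 per dose, dosed po in 0.25% Methocel 1 h before testing, at 0, 1.0, 3.0, 10, 30 and 100 mg/kg. Read-out is time on rotorod (s), mean ± SEM, compared with the vehicle (zero-dose) group.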"}, "Canis familiaris [17]": {"system": "Canis familiaris", "test": "Effect on respiratory function in spontaneously breathing mongrel dog assessed as change in pulmonary compliance at 5 mg/kg after intravenous infusion for 30 mins (RVb= -2.8+/-4.0 %)", "assay_type": "functional, Canis lupus familiaris"}, "Canis familiaris [18]": {"system": "Canis familiaris", "test": "Effect on respiratory function in spontaneously breathing mongrel dog assessed as change in heart rate at 5 mg/kg after intravenous infusion for 15 mins (RVb= -2.3+/-1.7 %)", "assay_type": "functional, Canis lupus familiaris"}, "[19]": {"test": "Aqueous solubility at pH 7.4", "assay_type": "physicochemical", "conditions": "aqueous medium", "how_it_was_run": "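Solubility measured in water at pH 7.4.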"}, "Canis familiaris [20]": {"system": "Canis familiaris", "test": "Effect on respiratory function in spontaneously breathing mongrel dog assessed as change in intrapleural pressure at 5 mg/kg after intravenous infusion for 60 mins (RVb= 18.5+/-19.9 %)", "assay_type": "functional, Canis lupus familiaris"}, "[21]": {"test": "Oral bioavailability in rat at 5 mg/kg", "assay_type": "ADME, organism-based", "conditions": "in vivo", "how_it_was_run": "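Rats (n = 3) were dosed at 1 mg/kg iv in 10% DMAC, 70% propylene glycol and deionized water, and at 5 mg/kg po in 0.5% methylcellulose.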"}, "[22]": {"test": "Solubility in ethanol", "assay_type": "physicochemical"}, "[23]": {"test": "Plasma concentration in spontaneously breathing dog at 5 mg/kg, iv after 15 mins", "assay_type": "ADME, organism-based, Canis lupus familiaris", "parameters": "dose 5 mg/kg, route intravenous", "how_it_was_run": "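Spontaneously breathing, barbiturate-anesthetized mongrel dogs (n = 4) infused iv at 5.0 mg/kg over 6 min. Total pooled plasma concentrations taken at 6, 15, 30 and 60 min.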"}},
  "data": [
    {"smiles": "CC[C@@H](C)Nc1nc(C)nc2c(-c3ccc(OC)nc3C)c(C)nn12", "note": "[PEXACERFONT]", "values": [
      {"measurement": "Activity", "setting": "Canis familiaris [1]", "value": 4.3, "unit": "%"},
      {"measurement": "Ki", "setting": "Adenosine receptor A1", "value": 2660, "unit": "nM"},
      {"measurement": "concentration at 0.5 h", "setting": "[2]", "value": 1290, "unit": "nM"},
      {"measurement": "Activity", "setting": "Canis familiaris [3]", "value": -0.3, "unit": "%"},
      {"measurement": "IC50", "setting": "[4]", "value": 6.1, "unit": "nM"},
      {"measurement": "Activity", "setting": "Canis familiaris [5]", "value": -3.5, "unit": "%"},
      {"measurement": "AUC(0-inf)", "setting": "[6]", "value": 11.7, "unit": "µM·h"},
      {"measurement": "solubility", "setting": "[7]", "value": 16.3, "unit": "mg/mL"},
      {"measurement": "Activity", "setting": "Canis familiaris [8]", "value": -3.1, "unit": "%"},
      {"measurement": "Activity", "setting": "Canis familiaris [9]", "value": -30.8, "unit": "%"},
      {"measurement": "Activity", "setting": "Rattus norvegicus [10]", "value": 4106, "unit": "cm"},
      {"measurement": "Activity", "setting": "Canis familiaris [11]", "value": -57.5, "unit": "%"},
      {"measurement": "Activity", "setting": "Canis familiaris [12]", "value": 6.2, "unit": "%"},
      {"measurement": "Activity", "setting": "Rattus norvegicus [13]", "value": 44, "unit": "%"},
      {"measurement": "Activity", "setting": "Canis familiaris [14]", "value": -12.5, "unit": "%"},
      {"measurement": "Activity", "setting": "Rattus norvegicus [15]", "value": 4846, "unit": "cm"},
      {"measurement": "Time", "setting": "Rattus norvegicus [16]", "value": 162, "unit": "s"},
      {"measurement": "Activity", "setting": "Canis familiaris [17]", "value": -22.3, "unit": "%"},
      {"measurement": "Activity", "setting": "Canis familiaris [18]", "value": -2.9, "unit": "%"},
      {"measurement": "solubility", "setting": "[19]", "value": 0.016, "unit": "mg/mL"},
      {"measurement": "Activity", "setting": "Canis familiaris [20]", "value": 0.7, "unit": "%"},
      {"measurement": "bioavailability", "setting": "[21]", "value": 40, "unit": "%"},
      {"measurement": "solubility", "setting": "[22]", "value": 300, "unit": "mg/mL"},
      {"measurement": "concentration at 0.25 h", "setting": "[23]", "value": 835, "unit": "nM"}
    ]}
  ]
}
